CHO parental Ca = counter-screen: ATP calcium response change in parental CHO cells. inhibition, % at 5.6 µM. parental CHO-K1, ATP-induced calcium, Fluo-8 fluorescence. actives 0.63% (n = 330,000);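 active = inhibition above that plate's mean sample inhibition plus 3 SD, cut at about 26% in these data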
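Material: Parental CHO cells | Reagent: ATP | Compound dosing: Single nominal dose of 5.6 µM per compound | Detection: Intracellular calcium via Fluo-8 no-wash fluorescent dye | Read-out: % inhibition of ATP-induced calcium mobilization | Benchmarks: Low control ATP plus DMSO, high control DMSO only | Replicates: Singlicate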
TAAR1 ag = human TAAR1 agonism | CHO RD-HGA16 TAAR1, Fluo-8 calcium fluorescence; vehicle wells 0%, saturating PEA agonist 100% | actives 0.99% (n = 360,000) | activation, % at 3 µM;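 active = activation above the mean activation of all test compounds in the run plus 3 SD, cut at about 38% in these data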
Target sequence (Q96RJ0 whole entry, looked up): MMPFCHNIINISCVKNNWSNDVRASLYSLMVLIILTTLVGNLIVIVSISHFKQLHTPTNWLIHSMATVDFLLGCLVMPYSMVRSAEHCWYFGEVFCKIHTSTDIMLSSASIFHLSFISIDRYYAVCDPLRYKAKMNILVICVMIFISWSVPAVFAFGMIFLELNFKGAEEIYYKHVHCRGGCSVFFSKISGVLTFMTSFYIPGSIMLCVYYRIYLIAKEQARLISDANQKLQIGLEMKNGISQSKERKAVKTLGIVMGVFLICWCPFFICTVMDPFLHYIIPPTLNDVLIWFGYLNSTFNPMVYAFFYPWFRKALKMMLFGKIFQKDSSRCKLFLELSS
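Test system: RD-HGA16 (CHO) cells co-expressing Gα16 and hTAAR1 / Benchmarks: DMSO vehicle as 0%, PEA at EC100 as 100% / Repeats: no replicates (n 1) / Measure: % activation from peak over basal fluorescence ratio, DMSO-to-PEA scaled / Timing: 17-24 h plating, Fluo-8 75 min 37 °C, 30 min RT / Technique: kinetic Fluo-8 calcium fluorescence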
OX1R antag-1 = antagonists of human orexin 1 receptor (OX1R) | O43613 | OX1R-expressing cells, FRET antagonist read-out | inhibition, % at 6.6 µM | actives 1.8% (n = 330,000) | AID 485270; in the data active = inhibition mostly above about 38%, no sharp cut-off; inactive = mostly below about 40%
OX1R antag-2 = blocks the human orexin 1 receptor | O43613 | CHO/OX1R cells, Fluo-8 calcium fluorescence, orexin A | inhibition, % at 5 µM | actives 0.43% (n = 330,000) | AID 434989;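 active = inhibition above its plate's threshold, mean inhibition of all tested compounds on the plate plus 3 SD, cut at about 37% in these data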
TAAR1 antag = antagonists of human TAAR1; AID 624466; actives 1.5% (n = 360,000); inhibition, % at 3 µM; Q96RJ0; CHO RD-HGA16 TAAR1, Fluo-8 calcium fluorescence, antagonist;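 active = inhibition above a per-plate cutoff, the mean inhibition of test compounds on that plate plus 3 SD, cut at about 49% in these data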
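Material: CHO RD-HGA16 cells bearing hTAAR1; compound dosing: one-point dosing, 3 µM nominal final; schedule: dye loading 75 min at 37 °C, then 30 min room temperature; measured by: calcium fluorescence with Fluo-8; control set: vehicle and agonist controls; replication: n of 1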
OX1R Fluo8 conf = confirmation of human orexin 1 receptor antagonists; AID 492963; CHO/OX1R cells, orexin A calcium Fluo-8 fluorescence; shares compounds with OX1R antag-2; inhibition, % at 5 µM; actives 38% (n = 1,100); in the data active = inhibition above about 29%
CHO Ca triplic = counter-screen: parental CHO calcium response change, triplicate | inhibition, % at 5.6 µM | actives 9.3% (n = 1,100) | parental CHO-K1, ATP-induced calcium, Fluo-8 fluorescence | shares compounds with OX1R antag-2 | AID 492965;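 active = inhibition above a per-plate limit, the mean inhibition of that plate's test compounds plus 3 SD, cut at about 25% in these data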
OX1R HTRF conf = OX1R (human) antagonism, HTRF confirmed; actives 49% (n = 1,800); OX1R-expressing cells, HTRF antagonist assay; inhibition, % at 6.6 µM; shares compounds with OX1R antag-1; in the data active = inhibition above about 55%;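 also: CHO cells expressing OX1R stimulated with orexin A at about EC80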
CHO-K1 HTRF = signal in parental CHO-K1 cells, OX1R antagonist counter-screen. shares compounds with OX1R antag-1. HTRF counterscreen. inhibition, % at 6.6 µM. actives 48% (n = 1,800); in the data active = inhibition above about 17%
Hits are given with their value; 0 = inactive; - = not tested or not shown. In the library only some 4% were active in any assay of this set; here they are far more common.

SMILES	CHO parental Ca	TAAR1 ag	OX1R antag-1	OX1R antag-2	TAAR1 antag	others
Cc1ccc(C)c(NP(=O)(Oc2ccccc2)Oc2ccccc2)c1	0	0	42	81	80	OX1R Fluo8 conf=0;CHO Ca triplic=0;OX1R HTRF conf=58;CHO-K1 HTRF=0
O=C(Nc1ccccc1)N1Cc2cc(Br)ccc2-n2nncc2C1	-	0	-	-	0
O=C1NC(=O)N(c2ccc3c(c2)OCO3)C(=O)/C1=C/c1ccc(N2CCCCC2)o1	0	0	61	0	0
CCCn1c(C)c(C(=O)c2cccc3ccccc23)c2ccccc21	0	0	0	0	0
O=C1NC(=O)N(c2ccc3c(c2)OCO3)C(=O)/C1=C\c1ccc(-c2ccccc2C(=O)O)o1	0	0	0	0	0
CCc1nnc(NC(=O)CCc2nc(C3=CCN(C)CC3)no2)s1	0	0	98	0	0	OX1R HTRF conf=0;CHO-K1 HTRF=0
O=c1[nH]c(=O)n(-c2ccccc2)c(O)c1/C=C/C=Nc1ccccc1	0	0	0	0	0
CN(C)P1(N(C)C)=Nc2c(c(N)nn2C)C(c2ccccc2)=N1	0	0	0	89	0	OX1R Fluo8 conf=0;CHO Ca triplic=0
CC(C)NC1(c2ccccc2)CCCCC1	-	0	-	-	0
CC[C@@]1(O)C(=O)OCc2c1cc1n(c2=O)Cc2cc3c(NC(=O)CN)cccc3nc2-1	0	0	38	0	0
COc1ccc(N2C(=O)/C(=C/c3ccc(N(C)C)o3)C(=O)NC2=S)cc1	0	0	38	0	0
CS(=O)(=O)N1Cc2cc(Br)ccc2-n2nncc2C1	-	0	-	-	0
COC1C(C)OC(OC2CC(C)(O)Cc3cc4c(c(O)c32)C(=O)c2c(O)cc3c(c2C4=O)OC2OC3(C)C(O)C(N(C)C)C2O)C(OC)C1(C)OC (stereo not drawn)	-	47	-	-	0
O=c1[nH]c2ccccc2n1C1CCN(Cc2ccc(-c3nc4ccc(F)cc4nc3-c3ccccc3)cc2)CC1	-	0	-	-	0
COC(=O)C(O)(c1ccc(NC(=S)NC(=O)c2ccc(Cl)cc2Cl)cc1)C(F)(F)F (stereo not drawn)	0	48	0	0	54
O=C(NCC1=C(c2ccc3ccccc3c2)C[C@@H]2CC[C@H]1N2Cc1ccco1)c1nccs1	-	0	-	-	0
O=[N+]([O-])c1cccc(NP(=O)(Oc2ccccc2)Oc2ccccc2)c1	0	0	0	0	58
c1ccc2c[n+](CCCCCCCCCC[n+]3ccc4ccccc4c3)ccc2c1	-	0	-	-	0
CC1C(=O)OC2CCN3CC4OC4(COC(=O)C(C)(O)C1(C)O)C23 (stereo not drawn)	-	0	-	-	0
c1cc2c(cc1NC1=NCCO1)CCCC2	-	0	-	-	0
O=C1OC(c2ccc([N+](=O)[O-])cc2)=N/C1=C/N1CC2CC(C1)c1cccc(=O)n1C2 (stereo not drawn)	0	0	80	0	0	OX1R HTRF conf=0;CHO-K1 HTRF=18
CCOC(=O)C(O)(c1ccc(NC(=O)Oc2ccccc2)cc1)C(F)(F)F (stereo not drawn)	0	0	0	0	0
CCN(CC)c1ccc(/C=C2\C(=O)NC(=S)N(C)C2=O)o1	0	0	55	0	0
O=C(NN=Cc1ccc(N(CCCl)CCCl)cc1)C(=O)c1c[nH]c2ccccc12	-	0	-	-	0
O=C(NCCN1CCC2(CC1)C(=O)NCN2c1ccccc1)c1ccc(F)cc1F	-	0	-	-	0
SMILES	CHO parental Ca	TAAR1 ag	OX1R antag-1	OX1R antag-2	TAAR1 antag	others
CN1CCN(c2ccc([N+](=O)[O-])c(N3CCCCC3)c2)CC1	0	0	0	0	0
CS(=O)(=O)c1ccc(C2=C(CNC(=O)c3nccs3)[C@H]3CC[C@@H](C2)N3CCOc2ccccc2)cc1	-	0	-	-	0
COC(=O)C1=C(c2ccc(F)cc2OCc2ccccc2)C[C@@H]2CC[C@H]1N2C(=O)NCCOc1ccccc1Cl	0	0	0	56	0	OX1R Fluo8 conf=0;CHO Ca triplic=0
CCCCCCC[n+]1ccc(-c2cc[n+](CCCCCCC)cc2)cc1	0	0	140	0	0	OX1R HTRF conf=60;CHO-K1 HTRF=91
CC(=O)Nc1ccc([As](=O)(O)c2ccc([N+](=O)[O-])cc2)cc1	0	0	67	0	0
NC(Cc1ccccc1Cl)c1nn[nH]n1 (stereo not drawn)	-	0	-	-	0
CCC1(OC(=O)CN)C(=O)OCc2c1cc1n(c2=O)Cc2cc3ccccc3nc2-1 (stereo not drawn)	0	-	56	0	-
CCC1(Oc2ccccc2)C(=O)NC(=O)NC1=O	-	0	-	-	0
Nc1cc(Cl)c2nonc2c1[N+](=O)[O-]	0	0	113	0	0	OX1R HTRF conf=85;CHO-K1 HTRF=85
O=C1NCN(c2ccccc2)C12CCN(C(CCc1ccccc1)c1nnnn1C1CCCC1)CC2 (stereo not drawn)	-	0	-	-	0
CN1CCN(c2ccc([N+](=O)[O-])c3cccnc23)CC1	0	0	128	0	0	OX1R HTRF conf=0;CHO-K1 HTRF=64
CC(=O)C1C(N2CC2)CC2C3CC=C4CC(O)CCC4(C)C3CCC21C (stereo not drawn)	-	0	-	-	0
Cc1[nH]c2ccccc2c1CN1CCCCC1	-	0	-	-	0
COP(=O)(OC)OC=C(Cl)Cl	-	0	-	-	0
COc1cc2c(c(OC)c1OC)-c1ccc(SC)c(=O)cc1C(NC(C)=O)CC2 (stereo not drawn)	-	0	-	-	0
CCN(CC)c1ccc(C=C2C(=O)N(C)C(=S)N(C)C2=O)o1	0	0	0	0	0
CC(C)CCn1c(N)c(C(=O)OCC2CCCO2)c2nc3ccccc3nc21 (stereo not drawn)	0	0	0	0	0
O=C(c1c[nH]cc1-c1ccccc1)c1cccc2ccccc12	40	0	0	0	0
CCCCn1c(N)c(C(=O)OCC2CCCO2)c2nc3ccccc3nc21 (stereo not drawn)	0	-	100	78	-	OX1R Fluo8 conf=0;CHO Ca triplic=0;OX1R HTRF conf=0;CHO-K1 HTRF=0
COc1cc(/C=C(/C)[N+](=O)[O-])ccc1OCc1ccccc1Cl	54	-	0	0	-
COc1ccc(-n2c(O)c(/C=C/C=Nc3ccccc3)c(=O)[nH]c2=O)cc1	0	63	0	45	0	OX1R Fluo8 conf=0;CHO Ca triplic=32
O=[N+]([O-])c1ccc(N2CCCC2)c2ccncc12	0	0	87	0	0	OX1R HTRF conf=0;CHO-K1 HTRF=69
CCOP(=O)(OCC)c1ccc(OP(=O)(c2cccc([N+](=O)[O-])c2)c2cccc([N+](=O)[O-])c2)cc1	0	0	0	0	0

Screening results as filed in PubChem.
